Laboratory results taken from ChEMBL document CHEMBL1144725, “Seco-terpenoids and other constituents from Elateriospermum tapos” (J Nat Prod, 2008).
In brackets after ≈: the same amount, converted by molar mass. Activity calls are given as the source filed them. The calls are words filed in the database; no cut-off is given here.

Assays:
NCI-H187 [1] = test: Cytotoxicity against human NCI-H187 cells at 10 ug/mL; type: functional, cell-based
Cancer cell lines = test: Cytotoxicity against human breast cancer cells at 10 ug/mL; type: functional, cell-based
[2] = Cytotoxicity against human breast cancer cells; type: functional, cell-based; details: Cancer cell lines
NCI-H187 [3] = test: Cytotoxicity against human NCI-H187 cells; type: functional, cell-based
KB = test: Cytotoxicity against human KB cells; type: functional, cell-based
[4] = test system: Mycobacterium tuberculosis; test: Antimycobacterial activity against Mycobacterium tuberculosis H37Ra by microplate alamar blue assay; type: functional
In short: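 Microplate Alamar Blue assay against Mycobacterium tuberculosis H37Ra, with isoniazid and kanamycin sulfate as reference drugs.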

Row | Structure (SMILES) | Activity (NCI-H187 [1]) | Activity (Cancer cell lines) | other results
1 | CC(=O)O[C@H]1CC[C@]2(C)[C@H]3CC[C@]4(C)C(=CC[C@@]5(C(=O)O)CCC(C)(C)C[C@H]54)[C@]3(C)CC[C@H]2C1(C)C | inactive | inactive | –
2 | C=C[C@]1(C)C=C2CC[C@@H]3C(C)(C)[C@H](O)C(=O)C[C@@]3(C)[C@@H]2C[C@@H]1O | inactive | inactive | –
3 | Cc1c2ccncc2c(C)c2c1[nH]c1ccccc12 [ELLIPTECINE] | – | – | IC50 [2]: 0.13 µg/mL (≈ 0.528 µM); IC50 (NCI-H187 [3]): 0.52 µg/mL (≈ 2.11 µM); IC50 (KB): 0.41 µg/mL (≈ 1.66 µM)
4 | COC(=O)C(C)(C)C1CC[C@@]2(C)C3=CC[C@@]4(C(=O)O)CCC(C)(C)CC4[C@]3(C)CCC2[C@@]1(C)CC(=O)O (stereo partly specified) | inactive | inactive | –
5 | CC1(C)[C@H](O)[C@@H](O)C[C@]2(C)[C@@H]1CC[C@]13C=C[C@](C)(C1)C(=O)C[C@H]32 | inactive | inactive | –
6 | C=Cc1c(C)c(O)cc2c1CCC(C(C)(C)C(=O)O)[C@@]2(C)CC(=O)O (stereo partly specified) | inactive | inactive | –
7 | COc1cc(O)c2c(=O)cc(-c3ccc(O)c(-c4c(O)cc(O)c5c(=O)cc(-c6ccc(O)cc6)oc45)c3)oc2c1 | inactive | inactive | –
8 | CC1(C)CC[C@]2(C(=O)O)CC=C3[C@]4(C)CC[C@H]5C(C)(C)[C@@H](O)CC[C@]5(C)[C@H]4CC[C@@]3(C)[C@@H]2C1 | inactive | inactive | –
9 | C=C[C@@]1(C)C(=O)C=C2C(=CC[C@@H]3C(C)(C)[C@H](O)C(=O)C[C@@]23C)[C@H]1O | inactive | inactive | –
10 | C=C(C)[C@@H]1CC[C@]2(C)CC[C@]3(C)[C@H](CC[C@@H]4[C@@]5(C)CC[C@H](O)C(C)(C)[C@@H]5CC[C@]43C)[C@@H]12 | inactive | inactive | –
11 | COC(=O)C[C@@]1(C)C(C(C)(C)C(=O)OC)CC[C@@]2(C)C3=CC[C@@]4(C(=O)O)CCC(C)(C)CC4[C@]3(C)CCC12 (stereo partly specified) | – | – | MIC [4]: 3.13 µg/mL (≈ 5.9 µM); IC50 [2]: 7.08 µg/mL (≈ 13.3 µM); IC50 (NCI-H187 [3]): 4.65 µg/mL (≈ 8.76 µM)
12 | COc1ccc(-c2cc(=O)c3c(O)cc(O)c(-c4cc(-c5cc(=O)c6c(O)cc(OC)cc6o5)ccc4O)c3o2)cc1 | inactive | inactive | –
13 | NNC(=O)c1ccncc1 [ISONIAZID] | – | – | MIC [4]: 0.05 µg/mL (≈ 0.365 µM)
14 | NC[C@H]1O[C@H](O[C@H]2[C@H](O)[C@@H](O[C@H]3O[C@H](CO)[C@@H](O)[C@H](N)[C@H]3O)[C@H](N)C[C@@H]2N)[C@H](O)[C@@H](O)[C@@H]1O.O=S(=O)(O)O [KANAMYCIN SULFATE] | – | – | MIC [4]: 1.25 µg/mL
15 | COc1cc(O)c2c(=O)cc(-c3ccc(OC)c(-c4c(O)cc(O)c5c(=O)cc(-c6ccc(O)cc6)oc45)c3)oc2c1 | inactive | inactive | –
16 | C=C(C)[C@@H]1CC[C@]2(C)CC[C@]3(C)[C@H](CC[C@@H]4[C@@]5(C)CC[C@H](OC(C)=O)C(C)(C)[C@@H]5CC[C@]43C)[C@@H]12 | inactive | inactive | –
17 | O=c1cc(-c2ccc(O)c(-c3c(O)cc(O)c4c(=O)cc(-c5ccc(O)cc5)oc34)c2)oc2cc(O)cc(O)c12 | inactive | inactive | –
18 | C=C(C)[C@H]1CC[C@]2(C)[C@H]3CC[C@@H]4[C@@]5(C)CC[C@H](O)C(C)(C)[C@@H]5CC[C@@]4(C)[C@]3(C)CC[C@@H]12 | inactive | inactive | –
